Here are results for seven compounds from ChEMBL document CHEMBL1124668, “Solid-phase synthesis of 16 potent (selective and nonselective) in vivo antagonists of oxytocin” (J Med Chem, 1989).

Starred links: 1 amine or outer side, 2 acyl side, 3 side chain; linkers in the order of their positions; H or OH if unused. Positions of bridges follow the written chain, without caps; N, C: chain ends. Non-standard residues stand in square brackets, D forms with d. Residues, ends and D or L forms follow the SMILES beside them. X1 = O=C(CC1(S[*:2])CCCCC1)[*:1]; Orn = NCCC[C@H](N)C(=O)O

The subject of assay [1] is Rattus norvegicus. Description: Antidiuretic activity in rats as intravenous dose required for reduction of 2x agonist response to equal 1x effect in estrogen pretreated rats; Weak partial agonist/antagonist. It is filed as functional. The note with it: Urine.
For assay [2], the system named is Rattus norvegicus. Description: (§1) In vivo antidiuretic activity as intravenous antagonist dose in estrogen pretreated rats; Weak partial agonist/antagonist. It counts as functional, organism-based. The note with it: Urine.
Assay [3] concerns Rattus norvegicus. Nature of the assay: Antivasopressor activity in vivo in phenoxybenzamine pre-treated rats. It counts as functional. Put shortly:
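Rats pretreated with phenoxybenzamine, under urethane anesthesia; antagonist given iv; agonist USP Posterior Pituitary Reference Standard; read-out is pressor response. Effective dose (nmol/kg) is the dose that cuts the response to 2X units of agonist to that of 1X unit, interpolated semilogarithmically from bracketing doses. pA2 assumes a 67 mL/kg distribution volume. SEM is given where there are ≥4 independent estimates.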

Assay [4] relates to Rattus norvegicus. Nature of the assay: Antidiuretic activity in rats as intravenous dose required for reduction of 2x agonist response to equal 1x effect in hydrated rats under ethanol anesthesia; Weak partial agonist/antagonist.
Assay [5] relates to Rattus norvegicus. Description: In vivo inhibition of estrogen induced changes in interuterine pressure in rats. It counts as functional. An outline of the steps:
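Rats pretreated with estrogen, under urethane anesthesia; antagonist given iv; read-out is change in integrated intrauterine pressure; agonist synthetic oxytocin. Effective dose (nmol/kg) is the dose that cuts the response to 2X units of agonist to the response to 1X unit, interpolated on a semilog scale from doses above and below it. pA2 is derived assuming a 67 mL/kg distribution volume.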

The species named for assay [6] is Rattus norvegicus. Nature of the assay: Antidiuretic activity in rat. It is filed as functional, Urine.
Assay [7] concerns Rattus norvegicus. Description: Antidiuretic activity in rats as intravenous dose required for reduction of 2x agonist response to equal 1x effect in estrogen pretreated rats; weak partial agonist/antagonist. It counts as functional, Urine.
Assay [8] relates to Rattus norvegicus. The description is as §1. It counts as functional, Urine.
Assay [9] concerns Rattus norvegicus. Nature of the assay: In vivo antidiuretic activity as intravenous antagonist dose in estrogen pretreated rats. It is filed as functional, Urine.
Assay [10] is filed under the species Rattus norvegicus. Description: Antidiuretic activity in rats. It is filed as functional, Urine.

With `CC[C@H](C)[C@H]1NC(=O)[C@@H](Cc2ccc(OC)cc2)NC(=O)CC2(CCCCC2)SSC[C@H](C(=O)N2CCC[C@H]2C(=O)N[C@@H](CCCN)C(=O)N[C@H](C)C(N)=O)NC(=O)[C@@H](CC(N)=O)NC(=O)[C@H]([C@H](C)O)NC1=O`, the ED entry in assay [1] is “Partial agonist”.

With `CC[C@H](C)[C@H]1NC(=O)[C@@H](Cc2ccc(OC)cc2)NC(=O)CC2(CCCCC2)SSC[C@H](C(=O)N2CCC[C@H]2C(=O)N[C@@H](CCCN)C(=O)N[C@H](CCCN=C(N)N)C(N)=O)NC(=O)[C@@H](CC(N)=O)NC(=O)[C@H]([C@H](C)O)NC1=O`, the Activity entry in assay [2] was “Partial agonist”.

As for `CC[C@H](C)[C@@H]1NC(=O)[C@H](Cc2ccc(OC)cc2)NC(=O)CC2(CCCCC2)SSC[C@@H](C(=O)N2CCC[C@H]2C(=O)N[C@@H](CCCN)C(=O)O)NC(=O)[C@H](CC(N)=O)NC(=O)[C@H]([C@@H](C)O)NC1=O` (Y(Me)ITNCP[Orn]-OH; linker N-5 via X1), the ED in [3] is 23 nM/kg; in assay [4] it was approximately 300 nM/kg; in [5], 1.3 nM/kg.

Turning to `CC[C@H](C)[C@@H]1NC(=O)[C@H](Cc2ccc(OC)cc2)NC(=O)CC2(CCCCC2)SSC[C@@H](C(=O)N2CCC[C@H]2C(=O)N[C@@H](CCCN)C(=O)NCC(N)=O)NC(=O)[C@H](CC(N)=O)NC(=O)[C@H]([C@@H](C)O)NC1=O` (Y(Me)ITNCP[Orn]G-NH2; linker N-5 via X1), the Activity in [6] is on record as 0.01 mg. Also, the values for the ED in [7], in assay [3] and in [5] were approximately 330 nM/kg, 9.9 nM/kg and 2 nM/kg, respectively.

Regarding `CC[C@H](C)[C@@H]1NC(=O)[C@H](Cc2ccc(OC)cc2)NC(=O)CC2(CCCCC2)SSC[C@@H](C(=O)N2CCC[C@H]2C(=O)N[C@@H](CCCN)C(=O)N[C@@H](CC(C)C)C(N)=O)NC(=O)[C@H](CC(N)=O)NC(=O)[C@H]([C@@H](C)O)NC1=O` (Y(Me)ITNCP[Orn]L-NH2; linker N-5 via X1), the figures for the ED in assay [3] and in assay [5] were 27 nM/kg and 1.8 nM/kg, respectively. In addition, the Activity in assay [8] was 0.029 mg.

On to `CC[C@H](C)[C@@H]1NC(=O)[C@H](Cc2ccc(OC)cc2)NC(=O)CC2(CCCCC2)SSC[C@@H](C(=O)N2CCC[C@H]2C(=O)N[C@@H](CCCN)C(=O)N[C@@H](Cc2ccc(O)cc2)C(N)=O)NC(=O)[C@H](CC(N)=O)NC(=O)[C@H]([C@@H](C)O)NC1=O` (Y(Me)ITNCP[Orn]Y-NH2; linker N-5 via X1), for which the Activity in [9] was 0.015 mg. Moreover, the ED is 6.6 nM/kg in [3] and 1 nM/kg in assay [5].

In assay [10], `CC[C@H](C)[C@@H]1NC(=O)C(Cc2ccc(OC)cc2)NC(=O)CC2(CCCCC2)SSC[C@@H](C(=O)N2CCC[C@H]2C(=O)N[C@@H](CCCN=C(N)N)C(=O)NCC(N)=O)NC(=O)[C@H](CC(N)=O)NC(=O)[C@H](CCC(N)=O)NC1=O` (stereo in doubt) registered an Activity of approximately 0.03 mg. Besides, the ED in [3] is 0.64 nM/kg; in assay [5], 1.1 nM/kg.
